The text below walks through data of the M2OR odorant receptor database.

Holding throughout (conditions): stereoisomer not certain
In assay [1] the test system is OR1A1 G108A N109K A154T N155S. The method in brief:
(§1)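 Transient luciferase assays in mammalian cell lines were common, though methods varied by source. The values come from published papers and their supplementary material, with extra details from the original authors when needed. Responsive refers to a measured signal the original authors judged statistically different from baseline, and non-responsive (inactive) to the remainder.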

Assay [2] has as its system OR1A1 G108A N109K. The method in brief:
as §1

For assay [3], the system named is OR1A1 G108A. The method in brief:
as §1

The subject of assay [4] is OR1A1 I114T. An outline of the steps:
as §1

Assay [5] relates to OR1A1 I205V. The method in brief:
as §1

In assay [6] the test system is OR1A1 N109K. An outline of the steps: as §1
Chain of OR1A1 N109K (as listed by the source, stated change not applied): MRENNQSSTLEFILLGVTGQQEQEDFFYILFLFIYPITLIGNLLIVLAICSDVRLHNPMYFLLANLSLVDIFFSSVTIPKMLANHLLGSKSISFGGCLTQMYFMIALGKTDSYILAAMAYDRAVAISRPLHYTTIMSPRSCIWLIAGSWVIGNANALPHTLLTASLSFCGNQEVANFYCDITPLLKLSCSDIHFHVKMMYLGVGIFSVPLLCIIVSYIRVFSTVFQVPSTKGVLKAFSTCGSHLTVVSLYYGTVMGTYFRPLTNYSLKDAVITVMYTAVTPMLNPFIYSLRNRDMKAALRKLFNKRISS
Assay [7] deals with OR1A1 T110A. An outline of the steps:
as §1

For assay [8], the system named is OR1A1 T277V. An outline of the steps: as §1
Chain of OR1A1 T277V (as listed by the source, stated change not applied): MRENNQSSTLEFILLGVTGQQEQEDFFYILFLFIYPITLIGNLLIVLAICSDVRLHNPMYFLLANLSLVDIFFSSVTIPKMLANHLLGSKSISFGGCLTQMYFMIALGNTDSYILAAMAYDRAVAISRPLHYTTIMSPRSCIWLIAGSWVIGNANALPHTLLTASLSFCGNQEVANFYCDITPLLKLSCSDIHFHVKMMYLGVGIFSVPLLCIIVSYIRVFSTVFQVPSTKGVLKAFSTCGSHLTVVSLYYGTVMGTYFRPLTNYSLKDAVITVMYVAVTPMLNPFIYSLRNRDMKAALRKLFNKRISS
The subject of assay [9] is OR1A1 T99M. An outline of the steps:
as §1

The test system of assay [10] is OR1A1 V254T. The method in brief: as §1
Chain of OR1A1 V254T (as listed by the source, stated change not applied): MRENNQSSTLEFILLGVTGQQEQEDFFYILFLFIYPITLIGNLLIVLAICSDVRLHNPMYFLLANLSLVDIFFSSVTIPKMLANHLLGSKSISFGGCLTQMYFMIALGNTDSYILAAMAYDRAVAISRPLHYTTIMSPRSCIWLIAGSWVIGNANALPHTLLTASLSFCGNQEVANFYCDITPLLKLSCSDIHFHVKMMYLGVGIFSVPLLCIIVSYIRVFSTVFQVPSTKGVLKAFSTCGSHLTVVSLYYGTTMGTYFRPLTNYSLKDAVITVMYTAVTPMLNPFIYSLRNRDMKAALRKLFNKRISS

Each structure is given as a SMILES string.
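Further: active if original authors judged signal statistically different from baseline.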

Chain of OR1A1 G108A (as listed by the source, stated change not applied): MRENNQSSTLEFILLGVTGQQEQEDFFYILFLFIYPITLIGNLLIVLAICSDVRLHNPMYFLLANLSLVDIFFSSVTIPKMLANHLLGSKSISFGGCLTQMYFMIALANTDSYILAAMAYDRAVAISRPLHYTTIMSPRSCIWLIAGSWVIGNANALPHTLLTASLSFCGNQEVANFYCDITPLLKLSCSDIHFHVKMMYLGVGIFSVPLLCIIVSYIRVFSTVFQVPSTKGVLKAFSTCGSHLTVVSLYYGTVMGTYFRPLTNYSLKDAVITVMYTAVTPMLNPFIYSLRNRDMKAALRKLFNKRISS
Chain of OR1A1 I205V (as listed by the source, stated change not applied): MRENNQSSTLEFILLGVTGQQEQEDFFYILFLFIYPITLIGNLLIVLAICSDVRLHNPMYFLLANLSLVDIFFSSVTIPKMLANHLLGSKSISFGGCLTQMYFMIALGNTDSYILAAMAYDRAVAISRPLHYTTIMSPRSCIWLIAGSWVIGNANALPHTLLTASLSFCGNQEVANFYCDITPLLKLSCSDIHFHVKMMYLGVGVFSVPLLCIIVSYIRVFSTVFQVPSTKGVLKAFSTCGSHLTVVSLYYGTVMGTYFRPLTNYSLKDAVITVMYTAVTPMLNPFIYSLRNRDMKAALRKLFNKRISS
Chain of OR1A1 T99M (as listed by the source, stated change not applied): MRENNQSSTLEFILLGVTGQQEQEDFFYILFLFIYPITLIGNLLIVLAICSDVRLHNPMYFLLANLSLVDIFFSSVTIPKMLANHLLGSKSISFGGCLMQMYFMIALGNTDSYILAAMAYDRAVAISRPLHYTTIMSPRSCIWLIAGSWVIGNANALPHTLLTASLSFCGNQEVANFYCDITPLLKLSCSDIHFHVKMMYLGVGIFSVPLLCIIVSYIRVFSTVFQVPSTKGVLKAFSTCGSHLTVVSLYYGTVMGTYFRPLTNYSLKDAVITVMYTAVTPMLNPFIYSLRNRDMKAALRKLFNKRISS
Chain of OR1A1 I114T (as listed by the source, stated change not applied): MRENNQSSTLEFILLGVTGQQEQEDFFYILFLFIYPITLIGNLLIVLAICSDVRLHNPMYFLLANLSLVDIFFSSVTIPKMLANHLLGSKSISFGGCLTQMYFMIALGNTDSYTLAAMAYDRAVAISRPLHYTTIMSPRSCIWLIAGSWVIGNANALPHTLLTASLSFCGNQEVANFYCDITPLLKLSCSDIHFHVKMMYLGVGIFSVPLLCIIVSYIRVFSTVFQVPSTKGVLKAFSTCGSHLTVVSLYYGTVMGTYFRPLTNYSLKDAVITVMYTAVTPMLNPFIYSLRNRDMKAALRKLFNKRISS
Chain of OR1A1 T110A (as listed by the source, stated change not applied): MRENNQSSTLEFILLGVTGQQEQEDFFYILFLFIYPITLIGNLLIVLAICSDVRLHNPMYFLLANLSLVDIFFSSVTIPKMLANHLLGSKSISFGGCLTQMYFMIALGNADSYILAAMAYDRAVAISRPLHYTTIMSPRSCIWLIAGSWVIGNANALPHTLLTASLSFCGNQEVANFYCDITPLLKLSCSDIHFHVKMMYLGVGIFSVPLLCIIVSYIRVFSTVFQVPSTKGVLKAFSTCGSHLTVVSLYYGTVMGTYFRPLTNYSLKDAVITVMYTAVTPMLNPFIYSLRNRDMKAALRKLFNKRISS

`CC(C)=CCCC(C)CCO` (stereo not given): the “odorant receptor agonist call” value in assay [1], in [2], in assay [3] and in assay [6] was “inactive” each time. Further, the “odorant receptor agonist call” value in assay [4], in assay [5], in assay [7], in assay [8], in assay [9] and in [10] was “active” each time.
